In ChEMBL document CHEMBL5046217, “Discovery of New Imidazo[2,1-b]thiazole Derivatives as Potent Pan-RAF Inhibitors with Promising In Vitro and In Vivo Anti-melanoma Activity” (J Med Chem, 2021):
One block for each compound: values may come before it. Activity calls are given as the source filed them. The calls are words filed in the database; no cut-off is given here.

Columns and labels:
UACC-62 [1] = test: Antiproliferative activity against human UACC-62 cells assessed as total growth inhibition measured after 48 hrs by SRB assay; conditions: UACC-62, 48 h
SK-MEL-28 [2] = test: Antiproliferative activity against human SK-MEL-28 cells assessed as total growth inhibition measured after 48 hrs by SRB assay; conditions: SK-MEL-28, 48 h
[3] = tested on: Panel colon (Carcinoma cell lines); test: cells; conditions: Homo sapiens, 48 h, read-out: INH
[4] = tested on: Panel melanoma (Carcinoma cell lines); test: cells; conditions: Homo sapiens, 48 h, read-out: INH
[5] = tested on: Panel leukemia (Carcinoma cell lines); test: Antiproliferative activity against human Panel leukemia (Carcinoma cell lines) assessed as cell growth inhibition measured after 48 hrs by SRB assay
Malme-3M [6] = test: Antiproliferative activity against human Malme-3M cells assessed as cell growth inhibition measured after 48 hrs by SRB assay
MDA-MB-435 [7] = test: Antiproliferative activity against human MDA-MB-435 cells assessed as cell growth inhibition measured after 48 hrs by SRB assay; conditions: MDA-MB-435, 48 h
LOX IMVI [8] = test: Antiproliferative activity against human LOX IMVI cells assessed as total growth inhibition measured after 48 hrs by SRB assay
M14 [9] = test: Antiproliferative activity against human M14 cells assessed as cell growth inhibition measured after 48 hrs by SRB assay; conditions: M14, 48 h
SK-MEL-2 [10] = test: Antiproliferative activity against human SK-MEL-2 cells assessed as cell growth inhibition measured after 48 hrs by SRB assay; conditions: SK-MEL-2, 48 h
[11] = tested on: Panel breast (Carcinoma cell lines); test: Antiproliferative activity against human Panel breast (Carcinoma cell lines) assessed as cell growth inhibition measured after 48 hrs by SRB assay
[12] = tested on: Panel leukemia (Carcinoma cell lines); test: cells; conditions: Homo sapiens, 48 h, read-out: INH
MDA-MB-435 [13] = test: Antiproliferative activity against human MDA-MB-435 cells assessed as total growth inhibition measured after 48 hrs by SRB assay; conditions: MDA-MB-435, 48 h
UACC-62 [14] = test: Antiproliferative activity against human UACC-62 cells assessed as cell growth inhibition measured after 48 hrs by SRB assay; conditions: UACC-62, 48 h
[15] = tested on: Panel CNS (Carcinoma cell lines); test: Antiproliferative activity against human Panel CNS (Carcinoma cell lines) assessed as cell growth inhibition measured after 48 hrs by SRB assay
M14 [16] = test: Antiproliferative activity against human M14 cells assessed as total growth inhibition measured after 48 hrs by SRB assay; conditions: M14, 48 h
[17] = tested on: Panel colon (Carcinoma cell lines); test: Antiproliferative activity against human Panel colon (Carcinoma cell lines) assessed as cell growth inhibition measured after 48 hrs by SRB assay
[18] = tested on: Panel prostate (Carcinoma cell lines); test: Antiproliferative activity against human Panel prostate (Carcinoma cell lines) assessed as cell growth inhibition measured after 48 hrs by SRB assay
[19] = Cytotoxicity against human BJ cells assessed as cell growth inhibition incubated for 48 hrs by MTT assay; type: toxicity, cell-based
Outline: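 BJ1 normal skin fibroblasts were seeded at 10 × 10³ cells/well with compound in triplicate wells and grown in DMEM-F12 at 37 °C, 5% CO₂, across an eight-point dilution series. Growth inhibition was calculated as (1 − T/C) × 100, and IC50 was taken from the dose–response curve.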

[20] = tested on: Panel melanoma (Carcinoma cell lines); test: Antiproliferative activity against human Panel melanoma (Carcinoma cell lines) assessed as cell growth inhibition measured after 48 hrs by SRB assay
LOX IMVI [21] = test: Antiproliferative activity against human LOX IMVI cells assessed as cell growth inhibition measured after 48 hrs by SRB assay
SK-MEL-28 [22] = test: Antiproliferative activity against human SK-MEL-28 cells assessed as cell growth inhibition measured after 48 hrs by SRB assay; conditions: SK-MEL-28, 48 h
in vitro = conditions: human, BJ cells and Malme-3M cells
[23] = tested on: Panel ovarian (Carcinoma cell lines); test: cells; conditions: Homo sapiens, 48 h, read-out: INH
SK-MEL-5 [24] = test: Antiproliferative activity against human SK-MEL-5 cells assessed as total growth inhibition measured after 48 hrs by SRB assay; conditions: SK-MEL-5, 48 h
SK-MEL-5 [25] = test: Antiproliferative activity against human SK-MEL-5 cells assessed as cell growth inhibition measured after 48 hrs by SRB assay; conditions: SK-MEL-5, 48 h
NSCLC = test: Antiproliferative activity against human NSCLC cell line assessed as cell growth inhibition measured after 48 hrs by SRB assay
[26] = target: RAF proto-oncogene serine/threonine-protein kinase (Homo sapiens, UniProt P04049); test: Inhibition of human wild type CRAF using myelin basic protein as substrate in presence of [gamma-33P]ATP incubated for 40 mins by scintillation counting method
[27] = tested on: Panel ovarian (Carcinoma cell lines); test: Antiproliferative activity against human Panel ovarian (Carcinoma cell lines) assessed as cell growth inhibition measured after 48 hrs by SRB assay
UACC-257 [28] = test: Antiproliferative activity against human UACC-257 cells assessed as cell growth inhibition measured after 48 hrs by SRB assay; conditions: UACC-257, 48 h
[29] = tested on: Panel renal (Carcinoma cell lines); test: Antiproliferative activity against human Panel renal (Carcinoma cell lines) assessed as cell growth inhibition measured after 48 hrs by SRB assay
SK-MEL-2 [30] = test: Antiproliferative activity against human SK-MEL-2 cells assessed as total growth inhibition measured after 48 hrs by SRB assay; conditions: SK-MEL-2, 48 h
UACC-257 [31] = test: Antiproliferative activity against human UACC-257 cells assessed as total growth inhibition measured after 48 hrs by SRB assay; conditions: UACC-257, 48 h
[32] = Cytotoxicity against human L132 cells assessed as cell growth inhibition incubated for 48 hrs by MTT assay; type: toxicity, cell-based
Malme-3M [33] = test: Antiproliferative activity against human Malme-3M cells assessed as total growth inhibition measured after 48 hrs by SRB assay
[34] = target: Serine/threonine-protein kinase B-raf (Homo sapiens, UniProt P15056, V600E); test: Inhibition of human BRAF V600E mutant using myelin basic protein as substrate in presence of [gamma-33P]ATP incubated for 40 mins by scintillation counting method
Outline: (§1)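 Radiometric kinase assay run at Reaction Biology. Kinase (5−10 mU) in 25 mM Tris pH 7.5, 0.02 mM EGTA, 10 mM magnesium acetate with 0.66 mg/mL myelin basic protein and [γ-33P]ATP at 1 μM ATP. Reaction started with Mg-ATP and run 40 min at room temperature, then stopped with 3% phosphoric acid. Spotted on P30 filtermat, washed, scintillation counted.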

[35] = target: Serine/threonine-protein kinase B-raf (Homo sapiens, UniProt P15056); test: Inhibition of human wild type BRAF using myelin basic protein as substrate in presence of [gamma-33P]ATP incubated for 40 mins by scintillation counting method; outline: as §1
A-375 [36] = test: Inhibition of Pan-Raf in human A-375 cells assessed as reduction in ERK phosphorylation at 5 uM measured after 24 hrs by immunoblot assay; type: cell-based
Outline: (§2)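 A375 cells were treated for 24 h, including at 5 μM alongside vemurafenib. Cells were lysed in RIPA buffer with phosphatase and protease inhibitors, separated by SDS-PAGE and blotted to PVDF. Blots were probed for phospho-MEK1/2, phospho-ERK1/2, total MEK and total ERK, with chemiluminescent detection.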

A-375 [37] = test: Inhibition of Pan-Raf in human A-375 cells assessed as reduction in MEK phosphorylation at 5 uM measured after 24 hrs by immunoblot assay; type: cell-based; outline: as §2
[38] = Stability in rat plasma assessed as parent compound remaining at 10 uM measured after 30 mins by LC-MS analysis; type: ADME, cell-free; conditions: read-out: Stability
Outline: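 About 10 μM compound shaken in human or rat plasma at 37 °C for 30 and 120 min. Acetonitrile added, samples centrifuged at 4 °C, and remaining parent in the supernatant quantified by LC−MS. Procaine and diltiazem run as references.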

RAF proto-oncogene serine/threonine-protein kinase, sequence (P04049 whole entry): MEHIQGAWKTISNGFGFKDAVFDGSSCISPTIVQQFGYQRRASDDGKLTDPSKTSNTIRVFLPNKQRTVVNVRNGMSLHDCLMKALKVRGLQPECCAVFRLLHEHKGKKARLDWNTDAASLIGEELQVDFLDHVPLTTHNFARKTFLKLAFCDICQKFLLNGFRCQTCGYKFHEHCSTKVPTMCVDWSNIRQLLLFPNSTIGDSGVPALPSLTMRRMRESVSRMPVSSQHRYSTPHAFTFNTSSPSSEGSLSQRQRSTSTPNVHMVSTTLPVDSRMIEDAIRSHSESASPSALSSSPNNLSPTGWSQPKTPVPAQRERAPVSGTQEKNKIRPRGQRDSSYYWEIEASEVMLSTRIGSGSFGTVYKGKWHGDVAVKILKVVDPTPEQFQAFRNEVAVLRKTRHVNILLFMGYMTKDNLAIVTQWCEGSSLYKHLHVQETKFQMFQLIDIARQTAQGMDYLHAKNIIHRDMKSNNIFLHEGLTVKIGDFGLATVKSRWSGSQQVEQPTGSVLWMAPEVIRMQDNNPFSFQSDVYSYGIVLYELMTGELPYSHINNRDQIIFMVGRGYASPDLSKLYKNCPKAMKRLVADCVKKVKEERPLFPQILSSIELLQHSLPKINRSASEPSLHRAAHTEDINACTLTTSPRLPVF
Serine/threonine-protein kinase B-raf (Homo sapiens, UniProt P15056), sequence (P15056 whole entry): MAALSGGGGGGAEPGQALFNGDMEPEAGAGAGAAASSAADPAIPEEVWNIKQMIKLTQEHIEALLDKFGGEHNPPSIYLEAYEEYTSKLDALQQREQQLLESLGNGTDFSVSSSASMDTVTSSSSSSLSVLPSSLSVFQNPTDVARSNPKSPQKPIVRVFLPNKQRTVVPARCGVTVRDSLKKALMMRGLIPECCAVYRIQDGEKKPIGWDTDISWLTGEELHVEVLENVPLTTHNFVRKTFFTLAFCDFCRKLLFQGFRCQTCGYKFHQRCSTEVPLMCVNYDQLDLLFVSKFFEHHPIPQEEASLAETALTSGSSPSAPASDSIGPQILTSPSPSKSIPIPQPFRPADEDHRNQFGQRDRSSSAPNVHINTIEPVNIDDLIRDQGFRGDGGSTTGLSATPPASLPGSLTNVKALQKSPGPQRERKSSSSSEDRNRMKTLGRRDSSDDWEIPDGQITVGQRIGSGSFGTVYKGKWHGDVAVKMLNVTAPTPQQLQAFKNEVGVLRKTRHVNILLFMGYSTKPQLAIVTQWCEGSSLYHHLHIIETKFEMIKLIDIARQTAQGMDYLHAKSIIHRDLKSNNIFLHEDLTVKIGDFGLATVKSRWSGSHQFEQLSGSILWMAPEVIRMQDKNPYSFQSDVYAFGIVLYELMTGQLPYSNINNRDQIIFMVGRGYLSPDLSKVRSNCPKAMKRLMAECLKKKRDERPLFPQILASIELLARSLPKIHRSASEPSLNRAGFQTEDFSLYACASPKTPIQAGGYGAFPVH
Serine/threonine-protein kinase B-raf (Homo sapiens, UniProt P15056, V600E), sequence (P15056 2-766 V600E limits assumed): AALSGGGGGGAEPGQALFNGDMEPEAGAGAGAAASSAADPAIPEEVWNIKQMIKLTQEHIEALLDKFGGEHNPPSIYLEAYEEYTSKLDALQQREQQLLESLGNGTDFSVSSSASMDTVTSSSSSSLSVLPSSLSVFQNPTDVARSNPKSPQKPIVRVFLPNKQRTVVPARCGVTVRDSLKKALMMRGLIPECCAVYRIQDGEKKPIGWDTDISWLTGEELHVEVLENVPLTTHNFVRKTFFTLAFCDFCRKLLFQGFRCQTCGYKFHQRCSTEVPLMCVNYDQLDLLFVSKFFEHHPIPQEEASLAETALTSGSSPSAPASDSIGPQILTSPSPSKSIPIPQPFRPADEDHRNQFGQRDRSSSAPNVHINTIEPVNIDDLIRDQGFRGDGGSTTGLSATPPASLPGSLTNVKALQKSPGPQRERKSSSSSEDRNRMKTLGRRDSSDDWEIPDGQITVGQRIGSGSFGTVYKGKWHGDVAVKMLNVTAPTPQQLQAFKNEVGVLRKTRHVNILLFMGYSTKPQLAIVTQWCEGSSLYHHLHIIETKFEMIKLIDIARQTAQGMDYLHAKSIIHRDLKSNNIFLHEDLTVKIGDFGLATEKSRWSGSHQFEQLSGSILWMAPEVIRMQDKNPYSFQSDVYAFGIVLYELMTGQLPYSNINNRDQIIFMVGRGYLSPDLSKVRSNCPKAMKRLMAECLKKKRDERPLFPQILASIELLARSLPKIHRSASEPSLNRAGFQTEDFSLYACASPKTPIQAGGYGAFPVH

IC50 [5]: 2.99 µM | IC50 (MDA-MB-435 [7]): 1.2 µM | IC50 (SK-MEL-2 [10]): 4.9 µM | IC50 [11]: 13.3 µM | IC50 [15]: 6.46 µM | IC50 [17]: 2.19 µM | IC50 [18]: 2.45 µM | IC50 [20]: 4.03 µM | IC50 (SK-MEL-28 [22]): 5.7 µM | IC50 (SK-MEL-5 [25]): 1.7 µM | IC50 [26]: 0.172 µM | IC50 [27]: 3.57 µM | IC50 [29]: 3.7 µM
Compound: COc1ccc(S(=O)(=O)NCCNc2nccc(-c3c(-c4ccccc4)nc4sccn34)n2)cc1
TGI (UACC-62 [1]): > 100 µM | TGI (SK-MEL-28 [2]): > 100 µM | inhibition at 10 µM [3]: 76.7% | inhibition at 10 µM [4]: 83.8% | IC50 (Malme-3M [6]): 8.7 µM | TGI (LOX IMVI [8]): > 100 µM | IC50 (M14 [9]): 2.7 µM | inhibition at 10 µM [12]: 81.3% | TGI (MDA-MB-435 [13]): > 100 µM | IC50 (UACC-62 [14]): 1.1 µM | TGI (M14 [16]): > 100 µM | IC50 at 48 h [19]: 55.6 µM | IC50 (LOX IMVI [21]): 3.9 µM | selectivity ratio (in vitro): 6.4 | inhibition at 10 µM [23]: 73.2% | TGI (SK-MEL-5 [24]): > 100 µM | IC50 (NSCLC): 5.42 µM | IC50 (UACC-257 [28]): 6.4 µM | TGI (SK-MEL-2 [30]): > 100 µM | TGI (UACC-257 [31]): > 100 µM | IC50 at 48 h [32]: 60.2 µM | TGI (Malme-3M [33]): > 100 µM

IC50 [34]: 26.6 µM | IC50 [35]: 19.3 µM | IC50 [26]: 21.3 µM
Compound: COc1ccc(-c2nc3sccn3c2-c2ccnc(NCCNS(=O)(=O)c3ccc(C)cc3)n2)cc1
IC50 at 48 h [19]: 126 µM | IC50 at 48 h [32]: 466 µM

Compound: CCCS(=O)(=O)Nc1ccc(F)c(C(=O)c2c[nH]c3ncc(-c4ccc(Cl)cc4)cc23)c1F
inhibition (A-375 [36]): Active | inhibition (A-375 [37]): Active

Compound: CCN(CC)CCOC(=O)c1ccc(N)cc1 [PROCAINE]
remaining at 0.5 h, 10 µM [38]: 84.9%
